ChEMBL document CHEMBL3351863, “Optimization of 2-phenyl-pyrimidine-4-carboxamides towards potent, orally bioavailable and selective P2Y(12) antagonists for inhibition of platelet aggregation” (Bioorg Med Chem Lett, 2014)
Calls of active or inactive are those of the source. No cut-off for these calls is given here.

How the values were obtained:
[1] = Potency shift, ratio of IC50 for inhibition of ADP-induced platelet aggregation in human platelet rich plasma to IC50 for displacement of [3H]-2-methyl-thio-adenosine 5'-diphosphate from human recombinant P2Y12 expressed in CHO cell membranes
Rattus norvegicus [2] = test: AUC in Wistar rat at 10 mg/kg, po; type: ADME, organism-based, Plasma; set-up: dose 10 mg/kg, route oral; conditions: in vivo
Summary of the method: (§1)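 Rats dosed by iv infusion at 1 mg/kg (n = 2) or orally at 10 mg/kg (n = 3); plasma levels measured, limit of quantification ca. 1 ng/mL.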

Cytochrome P450 3A4 [3] = molecular target: T1, Cytochrome P450 3A4 (Homo sapiens, UniProt P08684); test: Inhibition of CYP3A4 in human liver microsomes assessed as reduction in midazolam 1'-hydroxylation; type: ADME
T1 sequence (P08684 whole entry): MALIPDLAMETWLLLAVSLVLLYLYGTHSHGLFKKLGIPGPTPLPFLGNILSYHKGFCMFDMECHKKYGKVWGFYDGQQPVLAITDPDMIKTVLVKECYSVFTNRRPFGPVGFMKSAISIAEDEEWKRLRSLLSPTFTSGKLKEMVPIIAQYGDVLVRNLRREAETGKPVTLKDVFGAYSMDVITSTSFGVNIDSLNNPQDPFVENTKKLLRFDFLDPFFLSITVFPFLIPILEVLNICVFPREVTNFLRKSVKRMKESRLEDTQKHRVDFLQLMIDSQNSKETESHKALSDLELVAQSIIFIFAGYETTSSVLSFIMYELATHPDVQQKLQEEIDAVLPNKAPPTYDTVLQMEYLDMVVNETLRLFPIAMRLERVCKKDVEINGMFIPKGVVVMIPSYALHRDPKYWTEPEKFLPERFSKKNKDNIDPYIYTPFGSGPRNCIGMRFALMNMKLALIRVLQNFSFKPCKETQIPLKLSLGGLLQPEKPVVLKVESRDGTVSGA

Platelet [4] = test: Inhibition of ADP-induced platelet aggregation in human platelet rich plasma assessed as remaining activity at 500 nM by in-vitro light transmission aggregometry assay; type: functional
Summary of the method: (§2)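 Light transmission aggregometry in human platelet-rich plasma; compound incubated, aggregation triggered with 3 µM ADP; remaining activity (RA) recorded at a single compound level (1000, 500 or 100 nM).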

[5] = Solubility in neutral pH; type: physicochemical
Cytochrome P450 3A4 [6] = molecular target: T1, Cytochrome P450 3A4; test: Inhibition of CYP3A4 in human liver microsomes assessed as reduction in testosterone 6beta-hydroxylation; type: ADME
Platelet [7] = test: Inhibition of ADP-induced platelet aggregation in human platelet rich plasma by in-vitro light transmission aggregometry assay; type: functional; conditions: Homo sapiens, Platelet, Plasma
Summary of the method: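 Human platelet-rich plasma incubated with compound, aggregation induced by 3 µM ADP and read by light transmission aggregometry; IC₅₀ derived from concentration–response curve.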

Cytochrome P450 2C9 = Cytochrome P450 2C9 (Homo sapiens, UniProt P11712); test: Inhibition of CYP2C9 in human liver microsomes assessed as reduction in diclofenac 4'-hydroxylation; type: ADME
Chain of Cytochrome P450 2C9 (P11712 whole entry): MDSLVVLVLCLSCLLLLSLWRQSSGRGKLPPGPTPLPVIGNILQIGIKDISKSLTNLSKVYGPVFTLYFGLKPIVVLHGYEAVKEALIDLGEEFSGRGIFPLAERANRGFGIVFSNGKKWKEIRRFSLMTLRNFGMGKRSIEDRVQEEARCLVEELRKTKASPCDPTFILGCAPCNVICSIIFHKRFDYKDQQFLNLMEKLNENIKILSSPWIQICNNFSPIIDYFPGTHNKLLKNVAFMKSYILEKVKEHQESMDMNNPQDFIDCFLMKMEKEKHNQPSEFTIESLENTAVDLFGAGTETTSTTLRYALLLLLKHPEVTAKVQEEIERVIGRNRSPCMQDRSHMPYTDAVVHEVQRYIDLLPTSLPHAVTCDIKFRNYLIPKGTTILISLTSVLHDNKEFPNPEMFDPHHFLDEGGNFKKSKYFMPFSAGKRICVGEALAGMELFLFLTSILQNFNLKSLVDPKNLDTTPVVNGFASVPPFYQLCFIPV

Platelet [8] = test: Inhibition of ADP-induced platelet aggregation in human platelet rich plasma assessed as remaining activity at 100 nM by in-vitro light transmission aggregometry assay; type: functional; summary of the method: as §2
Liver microsome [9] = test: Metabolic stability assay in rat liver microsomes assessed as parent drug disappearance at 1 uM after 20 mins by HPLC and mass spectrometry method; type: ADME
Rattus norvegicus [10] = test: (§3) Cmax in Wistar rat at 10 mg/kg, po; type: ADME, organism-based; set-up: dose 10 mg/kg, route oral; conditions: in vivo, BLD = below limit of detection; summary of the method: as §1
Cytochrome P450 2D6 = Cytochrome P450 2D6 (Homo sapiens, UniProt P10635); test: Inhibition of CYP2D6 in human liver microsomes assessed as reduction in dextromethorphan-O demethylation; type: ADME
Chain of Cytochrome P450 2D6 (P10635 whole entry): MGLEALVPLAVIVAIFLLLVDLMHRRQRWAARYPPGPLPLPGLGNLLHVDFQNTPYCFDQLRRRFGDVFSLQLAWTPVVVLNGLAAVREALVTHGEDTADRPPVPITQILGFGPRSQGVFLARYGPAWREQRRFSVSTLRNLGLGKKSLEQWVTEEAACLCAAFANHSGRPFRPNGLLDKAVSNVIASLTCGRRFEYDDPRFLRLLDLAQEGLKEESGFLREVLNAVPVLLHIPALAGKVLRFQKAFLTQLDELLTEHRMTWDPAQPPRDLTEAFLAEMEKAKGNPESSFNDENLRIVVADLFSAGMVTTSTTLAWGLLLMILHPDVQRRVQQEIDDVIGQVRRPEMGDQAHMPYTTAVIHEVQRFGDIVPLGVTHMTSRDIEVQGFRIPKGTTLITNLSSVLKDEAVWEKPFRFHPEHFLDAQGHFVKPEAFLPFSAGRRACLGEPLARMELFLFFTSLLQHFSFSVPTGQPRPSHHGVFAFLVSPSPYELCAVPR

Liver microsome [11] = test: Metabolic stability assay in human liver microsomes assessed as parent drug disappearance at 1 uM after 20 mins by HPLC and mass spectrometry method; type: ADME
[12] = molecular target: Voltage-gated inwardly rectifying potassium channel KCNH2 (Homo sapiens, UniProt Q12809); test: Inhibition of human ERG expressed in HEK cells by patch-clamp assay; type: cell-based; conditions: hek293
Chain of Voltage-gated inwardly rectifying potassium channel KCNH2 (Q12809 whole entry): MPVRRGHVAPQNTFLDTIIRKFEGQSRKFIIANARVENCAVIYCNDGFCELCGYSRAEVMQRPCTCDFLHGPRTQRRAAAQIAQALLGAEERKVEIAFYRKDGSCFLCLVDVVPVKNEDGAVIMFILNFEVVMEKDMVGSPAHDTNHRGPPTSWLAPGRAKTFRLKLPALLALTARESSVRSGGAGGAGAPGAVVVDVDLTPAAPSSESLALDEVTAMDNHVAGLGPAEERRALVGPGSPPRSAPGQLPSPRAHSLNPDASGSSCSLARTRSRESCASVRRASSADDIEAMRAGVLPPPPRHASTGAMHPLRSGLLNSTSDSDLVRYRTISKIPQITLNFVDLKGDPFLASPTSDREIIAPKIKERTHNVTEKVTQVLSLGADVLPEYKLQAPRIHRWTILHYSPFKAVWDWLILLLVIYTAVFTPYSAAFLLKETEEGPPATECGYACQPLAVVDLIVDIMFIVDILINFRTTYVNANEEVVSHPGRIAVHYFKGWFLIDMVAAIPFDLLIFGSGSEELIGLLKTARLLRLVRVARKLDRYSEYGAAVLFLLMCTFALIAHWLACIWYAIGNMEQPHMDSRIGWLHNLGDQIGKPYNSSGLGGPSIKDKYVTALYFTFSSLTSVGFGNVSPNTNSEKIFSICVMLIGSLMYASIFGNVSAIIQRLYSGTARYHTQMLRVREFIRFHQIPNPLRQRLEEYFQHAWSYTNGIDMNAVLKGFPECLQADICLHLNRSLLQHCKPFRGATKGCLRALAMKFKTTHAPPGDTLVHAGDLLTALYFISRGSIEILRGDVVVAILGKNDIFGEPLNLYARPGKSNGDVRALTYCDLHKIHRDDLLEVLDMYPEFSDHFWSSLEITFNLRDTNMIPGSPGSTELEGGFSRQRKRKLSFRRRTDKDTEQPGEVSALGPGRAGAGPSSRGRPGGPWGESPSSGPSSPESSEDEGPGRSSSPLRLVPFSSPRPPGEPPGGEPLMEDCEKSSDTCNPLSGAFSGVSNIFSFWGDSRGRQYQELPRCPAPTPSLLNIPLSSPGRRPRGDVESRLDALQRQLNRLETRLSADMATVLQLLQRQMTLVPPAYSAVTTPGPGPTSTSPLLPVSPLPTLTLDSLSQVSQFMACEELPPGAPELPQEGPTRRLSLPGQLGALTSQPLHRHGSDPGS

[13] = Solubility in basic pH; type: physicochemical
[14] = Half life in Wistar rat at 1 mg/kg, iv or 10 mg/kg, po; type: ADME, organism-based; conditions: in vivo; summary of the method: as §1
[15] = Volume of distribution at steady state in Wistar rat at 1 mg/kg, iv or 10 mg/kg, po; type: ADME, organism-based; conditions: in vivo, read-out: Vdss; summary of the method: as §1
[16] = Protein binding in human plasma; type: ADME, cell-free; conditions: read-out: PPB (converted)
Rattus norvegicus [17] = test: Oral bioavailability in Wistar rat at 10 mg/kg; type: ADME, organism-based; conditions: in vivo; summary of the method: as §1
[18] = as §3; type: ADME, organism-based; set-up: dose 10 mg/kg, route oral; conditions: Wistar, in vivo; summary of the method: as §1
P2Y purinoceptor 12 = P2Y purinoceptor 12 (Homo sapiens, UniProt Q9H244); test: Displacement of [3H]-2-methyl-thio-adenosine 5'-diphosphate from human recombinant P2Y12 expressed in CHO cell membranes by scintillation counting method
Chain of P2Y purinoceptor 12 (Q9H244 whole entry): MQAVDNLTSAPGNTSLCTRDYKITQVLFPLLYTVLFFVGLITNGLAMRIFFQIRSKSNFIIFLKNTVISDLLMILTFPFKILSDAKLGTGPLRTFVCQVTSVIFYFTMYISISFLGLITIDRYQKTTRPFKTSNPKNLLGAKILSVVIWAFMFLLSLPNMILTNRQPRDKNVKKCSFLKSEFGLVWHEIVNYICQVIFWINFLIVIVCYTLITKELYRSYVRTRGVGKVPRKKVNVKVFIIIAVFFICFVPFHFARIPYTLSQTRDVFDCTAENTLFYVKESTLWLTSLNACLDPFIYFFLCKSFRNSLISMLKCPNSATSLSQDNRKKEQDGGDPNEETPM
Summary of the method: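 CHO cells expressing recombinant P2Y₁₂ receptors, incubated with tritium-labeled 2-methyl-thio-adenosine 5'-diphosphate plus test compound; IC₅₀ from displacement curves, each point in triplicate; reference compound run with every compound set, and set re-analyzed if its IC₅₀ fell outside pre-set 95% confidence interval.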

[19] = molecular target: T2, P2X purinoceptor 4 (Homo sapiens) (UniProt Q99571); test: Antagonist activity against P2X4 (unknown origin)
T2 sequence (whole entry): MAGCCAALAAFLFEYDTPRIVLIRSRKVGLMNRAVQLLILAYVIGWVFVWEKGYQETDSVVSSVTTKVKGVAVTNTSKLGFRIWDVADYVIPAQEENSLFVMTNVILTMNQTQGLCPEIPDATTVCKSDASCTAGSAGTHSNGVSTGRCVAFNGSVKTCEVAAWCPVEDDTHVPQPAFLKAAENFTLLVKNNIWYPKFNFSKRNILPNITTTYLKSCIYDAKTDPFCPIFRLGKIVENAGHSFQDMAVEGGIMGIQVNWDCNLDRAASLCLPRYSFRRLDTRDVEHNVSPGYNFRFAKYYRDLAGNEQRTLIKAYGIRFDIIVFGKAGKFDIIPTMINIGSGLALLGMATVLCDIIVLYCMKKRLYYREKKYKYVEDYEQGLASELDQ

[20] = molecular target: T3, P2Y purinoceptor 13 (Homo sapiens) (UniProt Q9BPV8); test: Antagonist activity against P2Y13 (unknown origin) assessed as inhibition of agonist binding up to 10 uM
T3 sequence (whole entry): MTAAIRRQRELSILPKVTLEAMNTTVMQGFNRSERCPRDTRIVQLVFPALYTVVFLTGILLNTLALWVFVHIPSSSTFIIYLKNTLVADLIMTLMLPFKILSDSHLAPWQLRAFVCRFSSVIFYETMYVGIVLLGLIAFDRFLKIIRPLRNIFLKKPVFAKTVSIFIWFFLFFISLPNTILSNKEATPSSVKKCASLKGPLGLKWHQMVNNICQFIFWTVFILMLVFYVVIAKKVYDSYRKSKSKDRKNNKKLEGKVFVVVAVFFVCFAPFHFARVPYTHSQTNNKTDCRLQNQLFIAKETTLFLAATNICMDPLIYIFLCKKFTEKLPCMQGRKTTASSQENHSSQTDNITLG

[21] = molecular target: T4, P2Y purinoceptor 11 (Homo sapiens) (UniProt Q96G91); test: Antagonist activity against P2Y11 (unknown origin) assessed as inhibition of agonist binding up to 10 uM
T4 sequence (whole entry): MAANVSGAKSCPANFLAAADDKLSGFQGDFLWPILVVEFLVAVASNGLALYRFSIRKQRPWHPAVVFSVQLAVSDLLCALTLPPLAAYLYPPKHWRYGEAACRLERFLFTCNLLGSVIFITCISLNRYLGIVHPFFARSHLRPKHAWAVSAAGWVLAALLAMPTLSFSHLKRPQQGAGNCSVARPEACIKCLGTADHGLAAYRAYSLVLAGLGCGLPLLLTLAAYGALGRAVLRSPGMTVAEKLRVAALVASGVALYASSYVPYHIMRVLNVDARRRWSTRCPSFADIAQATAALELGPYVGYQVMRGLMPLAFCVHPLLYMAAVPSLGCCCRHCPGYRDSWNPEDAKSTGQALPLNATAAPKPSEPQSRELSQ

[22] = molecular target: T5, P2X purinoceptor 7 (Homo sapiens) (UniProt Q99572); test: Antagonist activity against P2X7 (unknown origin)
T5 sequence (whole entry): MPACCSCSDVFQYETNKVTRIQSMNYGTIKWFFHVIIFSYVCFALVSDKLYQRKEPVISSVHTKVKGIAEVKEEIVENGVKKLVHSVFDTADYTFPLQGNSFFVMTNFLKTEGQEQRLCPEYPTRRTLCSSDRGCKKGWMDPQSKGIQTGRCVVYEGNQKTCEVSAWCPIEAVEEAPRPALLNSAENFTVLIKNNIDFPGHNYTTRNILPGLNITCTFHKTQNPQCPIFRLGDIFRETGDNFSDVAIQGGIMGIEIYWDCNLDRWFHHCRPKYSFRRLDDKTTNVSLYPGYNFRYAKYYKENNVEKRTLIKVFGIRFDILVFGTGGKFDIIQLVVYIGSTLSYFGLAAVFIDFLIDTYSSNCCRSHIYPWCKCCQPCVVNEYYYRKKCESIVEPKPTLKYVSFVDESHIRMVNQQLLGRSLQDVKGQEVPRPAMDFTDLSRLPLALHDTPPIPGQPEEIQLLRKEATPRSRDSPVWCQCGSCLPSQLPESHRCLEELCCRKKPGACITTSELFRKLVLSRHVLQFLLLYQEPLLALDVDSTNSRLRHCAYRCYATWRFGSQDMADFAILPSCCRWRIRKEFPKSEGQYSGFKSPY

[23] = molecular target: P2Y purinoceptor 4 (Homo sapiens) (UniProt P51582); test: Antagonist activity against P2Y4 (unknown origin) assessed as inhibition of agonist binding up to 10 uM
Chain of P2Y purinoceptor 4 (Homo sapiens) (P51582 whole entry): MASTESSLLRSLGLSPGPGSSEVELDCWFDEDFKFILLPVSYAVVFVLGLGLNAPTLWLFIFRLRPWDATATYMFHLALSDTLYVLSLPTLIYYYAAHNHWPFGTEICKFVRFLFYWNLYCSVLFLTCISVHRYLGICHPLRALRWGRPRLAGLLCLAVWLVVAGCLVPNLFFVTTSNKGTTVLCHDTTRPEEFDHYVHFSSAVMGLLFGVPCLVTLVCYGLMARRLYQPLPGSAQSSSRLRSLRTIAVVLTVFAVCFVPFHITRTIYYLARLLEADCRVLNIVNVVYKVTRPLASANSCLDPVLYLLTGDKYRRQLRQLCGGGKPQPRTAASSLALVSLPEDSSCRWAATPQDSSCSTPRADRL

[24] = molecular target: P2Y purinoceptor 6 (Homo sapiens) (UniProt Q15077); test: Antagonist activity against P2Y6 (unknown origin) assessed as inhibition of agonist binding up to 10 uM
Chain of P2Y purinoceptor 6 (Homo sapiens) (Q15077 whole entry): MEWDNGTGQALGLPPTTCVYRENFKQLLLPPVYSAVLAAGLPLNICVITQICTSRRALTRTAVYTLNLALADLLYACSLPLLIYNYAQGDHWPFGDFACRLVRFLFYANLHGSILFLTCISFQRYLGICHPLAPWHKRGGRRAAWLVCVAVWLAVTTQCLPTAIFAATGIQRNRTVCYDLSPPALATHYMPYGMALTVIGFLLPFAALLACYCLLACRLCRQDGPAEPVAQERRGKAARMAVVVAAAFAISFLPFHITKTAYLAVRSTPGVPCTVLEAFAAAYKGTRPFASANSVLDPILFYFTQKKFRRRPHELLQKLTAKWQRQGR

[25] = molecular target: T6, P2X purinoceptor 3 (Homo sapiens) (UniProt P56373); test: Antagonist activity against P2X3 (unknown origin)
T6 sequence (whole entry): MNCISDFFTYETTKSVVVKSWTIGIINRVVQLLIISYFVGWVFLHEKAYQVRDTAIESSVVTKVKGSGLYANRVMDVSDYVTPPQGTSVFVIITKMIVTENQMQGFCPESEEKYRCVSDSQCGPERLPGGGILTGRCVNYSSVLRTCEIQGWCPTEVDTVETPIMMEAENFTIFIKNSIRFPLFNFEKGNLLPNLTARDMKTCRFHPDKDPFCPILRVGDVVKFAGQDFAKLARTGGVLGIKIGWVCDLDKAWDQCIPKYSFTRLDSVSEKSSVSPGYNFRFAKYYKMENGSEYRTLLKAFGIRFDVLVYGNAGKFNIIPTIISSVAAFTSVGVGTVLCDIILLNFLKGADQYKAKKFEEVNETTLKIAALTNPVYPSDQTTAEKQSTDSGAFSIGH

[26] = molecular target: T7, P2X purinoceptor 2 (Homo sapiens) (UniProt Q9UBL9); test: Antagonist activity against P2X2 (unknown origin)
T7 sequence (whole entry): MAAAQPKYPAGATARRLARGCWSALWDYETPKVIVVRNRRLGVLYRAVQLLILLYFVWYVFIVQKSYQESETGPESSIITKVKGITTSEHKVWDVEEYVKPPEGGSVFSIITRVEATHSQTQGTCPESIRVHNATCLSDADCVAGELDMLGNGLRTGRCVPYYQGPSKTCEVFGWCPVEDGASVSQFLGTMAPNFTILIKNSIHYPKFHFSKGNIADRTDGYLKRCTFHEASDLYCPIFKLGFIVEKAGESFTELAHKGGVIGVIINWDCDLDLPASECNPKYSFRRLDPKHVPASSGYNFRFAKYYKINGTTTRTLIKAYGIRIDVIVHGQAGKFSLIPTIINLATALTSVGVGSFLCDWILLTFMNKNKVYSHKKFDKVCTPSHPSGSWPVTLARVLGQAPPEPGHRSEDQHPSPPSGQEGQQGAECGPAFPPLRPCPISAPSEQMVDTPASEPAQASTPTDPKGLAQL

[27] = molecular target: P2Y purinoceptor 2 (Homo sapiens) (UniProt P41231); test: Antagonist activity against P2Y2 (unknown origin) assessed as inhibition of agonist binding up to 10 uM
Chain of P2Y purinoceptor 2 (Homo sapiens) (P41231 whole entry): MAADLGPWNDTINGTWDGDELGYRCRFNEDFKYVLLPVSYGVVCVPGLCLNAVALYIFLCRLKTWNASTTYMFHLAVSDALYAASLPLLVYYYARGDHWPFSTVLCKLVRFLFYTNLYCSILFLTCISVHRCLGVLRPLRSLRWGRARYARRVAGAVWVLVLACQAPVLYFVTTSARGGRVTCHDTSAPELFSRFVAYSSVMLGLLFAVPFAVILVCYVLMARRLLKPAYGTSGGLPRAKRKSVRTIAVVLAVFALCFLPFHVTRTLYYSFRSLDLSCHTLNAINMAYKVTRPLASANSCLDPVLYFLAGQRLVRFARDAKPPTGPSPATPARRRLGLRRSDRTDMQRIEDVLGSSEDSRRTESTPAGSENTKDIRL

[28] = molecular target: T8, P2X purinoceptor 1 (Homo sapiens) (UniProt P51575); test: Antagonist activity against P2X1 (unknown origin)
T8 sequence (whole entry): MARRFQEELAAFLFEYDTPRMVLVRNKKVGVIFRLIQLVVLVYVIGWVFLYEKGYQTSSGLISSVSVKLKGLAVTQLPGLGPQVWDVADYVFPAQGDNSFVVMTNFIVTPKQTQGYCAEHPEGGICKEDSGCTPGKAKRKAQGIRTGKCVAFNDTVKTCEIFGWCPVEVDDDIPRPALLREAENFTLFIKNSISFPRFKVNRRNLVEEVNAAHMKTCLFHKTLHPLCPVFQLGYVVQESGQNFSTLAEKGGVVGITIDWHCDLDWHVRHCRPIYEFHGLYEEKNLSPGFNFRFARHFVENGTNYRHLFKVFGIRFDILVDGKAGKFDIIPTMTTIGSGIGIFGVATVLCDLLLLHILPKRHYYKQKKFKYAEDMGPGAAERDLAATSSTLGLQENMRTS

[29] = molecular target: P2Y purinoceptor 1 (Homo sapiens) (UniProt P47900); test: Antagonist activity against P2Y1 (unknown origin) assessed as inhibition of agonist binding up to 10 uM
Chain of P2Y purinoceptor 1 (Homo sapiens) (P47900 whole entry): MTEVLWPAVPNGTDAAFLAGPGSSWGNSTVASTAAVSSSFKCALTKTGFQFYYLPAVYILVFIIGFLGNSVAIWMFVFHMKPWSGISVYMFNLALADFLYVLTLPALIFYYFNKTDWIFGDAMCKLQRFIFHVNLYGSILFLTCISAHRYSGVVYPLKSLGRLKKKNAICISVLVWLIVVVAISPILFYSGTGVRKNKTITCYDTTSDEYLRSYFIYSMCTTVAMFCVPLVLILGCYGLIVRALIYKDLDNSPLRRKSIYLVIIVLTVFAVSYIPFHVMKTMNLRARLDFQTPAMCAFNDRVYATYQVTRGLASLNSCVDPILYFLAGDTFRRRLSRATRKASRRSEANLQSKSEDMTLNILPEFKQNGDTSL

Row | Compound | Ratio IC50 [1] | inhibition (INH) (Cytochrome P450 3A4 [3]) | Activity (Platelet [4]) | solubility [5] | inhibition (INH) (Cytochrome P450 3A4 [6]) | IC50 (Platelet [7]) | inhibition (INH) (Cytochrome P450 2C9) | Activity (Platelet [8]) | Stability (Liver microsome [9]) | inhibition (INH) (Cytochrome P450 2D6) | Stability (Liver microsome [11]) | inhibition (INH) [12] | solubility [13] | other results
1 | CCOC(=O)N1CCN(C(=O)[C@H](CCC(=O)O)NC(=O)c2cc(-c3ccc[n+]([O-])c3)nc(-c3ccccc3)n2)CC1 | 0.98 | Not Active | <30% | soluble | Not Active | 126 nM | Not Active | <70% | Stable | Not Active | Stable | Not Active | soluble | AUC (Rattus norvegicus [2]; BLD = below limit of detection): BLD; Cmax (Rattus norvegicus [10]): BLD
2 | CCOC(=O)N1CCN(C(=O)[C@H](CCC(=O)O)NC(=O)c2cc(NCCO)nc(-c3ccccc3)n2)CC1 | 0.67 | Not Active | <30% | soluble | Not Active | 114 nM | Not Active | <70% | Stable | Not Active | Stable | Not Active | soluble | half-life [14]: 12 min; Vd [15]: 1 L/kg; AUC (Rattus norvegicus [2]): 8.44 nM·h; fraction unbound [16]: 0.135; F (Rattus norvegicus [17]): 3%; Cmax [18]: 17.5 nM; IC50 (P2Y purinoceptor 12): 169 nM
3 | CCCCOC(=O)N1CCN(C(=O)[C@H](CCC(=O)O)NC(=O)c2cc([C@H]3C[C@@H]3COC)nc(-c3ccccc3)n2)CC1 |  |  |  |  |  |  |  |  |  |  |  |  |  | inhibition [19]: inactive; inhibition [20]: inactive; inhibition [21]: inactive; inhibition [22]: inactive; inhibition [23]: inactive; inhibition [24]: inactive; inhibition [25]: inactive; inhibition [26]: inactive; inhibition [27]: inactive; inhibition [28]: inactive; inhibition [29]: inactive
